Measurements reported in ChEMBL document CHEMBL1141224, “Parallel solution-phase and microwave-assisted synthesis of new S-DABO derivatives endowed with subnanomolar anti-HIV-1 activity” (J Med Chem, 2005).
pEC50: −log10 of the molar value. The source made the active and inactive calls. No cut-off for these calls is given here.

Assays:
[1] = system: Human immunodeficiency virus type 1 reverse transcriptase (Human immunodeficiency virus 1), Q72547 [Y181I]; test: Inhibition of Y181I mutant HIV1 reverse transcriptase by [3H]dTTP poly(rA)/oligo(dT) incorporation at 400 uM
Outline: (§1)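 RNA-dependent DNA polymerase assay of recombinant RT at 5–10 nM. Template: poly(rA)/oligo(dT) (0.3 μM 3'-OH ends) with 10 μM [3H]-dTTP. Run 10 min at 37 °C with increasing inhibitor. TCA-precipitated product was counted on GF/C filters. Highest concentration tested was 400 μM.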

[2] = molecular target: Human immunodeficiency virus type 1 reverse transcriptase (Human immunodeficiency virus 1) (UniProt Q72547); test: Inhibition of wild type HIV1 reverse transcriptase by [3H]dTTP poly(rA)/oligo(dT) incorporation at 400 uM; outline: as §1
[3] = system: MT4; test: Cytotoxicity against MT4 cells by MTT method; type: functional; conditions: Homo sapiens
Outline: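 Mock-infected MT-4 cells exposed to graded drug concentrations. Viability assessed by MTT colorimetric method at day 5. CC50 is the concentration causing 50% death of noninfected cells. Mean of at least two experiments.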

[4] = system: Human immunodeficiency virus 1; test: Antiviral activity against HIV1 Y188L mutant strain infected MT4 cells by MTT method; type: functional, organism-based; conditions: for pEC50: Human immunodeficiency virus 1, Y188L, MT4
[5] = system: Human immunodeficiency virus 1; test: Antiviral activity against wild type HIV1 NL4-3 infected MT4 cells by MTT method; type: functional, organism-based; conditions: Human immunodeficiency virus 1, NL4-3, MT4
Outline: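 MT-4 lymphoid cells infected with HIV-1 NL4-3 in the presence of graded drug concentrations. Viable cells counted by MTT colorimetric assay at day 5 post-infection. EC50 is the concentration protecting 50% of cells from HIV-induced death. Mean of at least two experiments.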

[6] = system: Human immunodeficiency virus type 1 reverse transcriptase (Human immunodeficiency virus 1), Q72547 [K103N]; test: Inhibition of K103N mutant HIV1 reverse transcriptase by [3H]dTTP poly(rA)/oligo(dT) incorporation at 400 uM; outline: as §1
[7] = system: Human immunodeficiency virus 1; test: Antiviral activity against HIV1 IRLL98 mutant strain infected MT4 cells by MTT method; type: functional, organism-based; conditions: Human immunodeficiency virus 1, IRLL98, MT4
Outline: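 MT-4 cells infected with the HIV-1 mutant strain, or mock-infected for cytotoxicity, in the presence of a range of drug concentrations. Viable cells were counted by MTT colorimetric assay on day 5 post-infection. EC50 is the concentration that blocks 50% of HIV-induced cell death. Values are the mean of at least two experiments. IRLL98 carries RT mutations K101Q, Y181C and G190A, plus NRTI mutations.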

[8] = system: Human immunodeficiency virus 1; test: Antiviral activity against HIV1 K103N mutant strain infected MT4 cells by MTT method; type: functional, organism-based; conditions: Human immunodeficiency virus 1, K103N
[9] = system: Human immunodeficiency virus type 1 reverse transcriptase (Human immunodeficiency virus 1), Q72547 [K103N]
[10] = molecular target: Human immunodeficiency virus type 1 reverse transcriptase (Human immunodeficiency virus 1) (UniProt Q72547)
[11] = system: Human immunodeficiency virus type 1 reverse transcriptase (Human immunodeficiency virus 1), Q72547 [Y181I]

Structure (SMILES) | ID50 [1] | ID50 [2] | CC50 [3] [µM] | pEC50 [4] | pEC50 [5] | ID50 [6] | pEC50 [7] | pEC50 [8] | ID50 [9] [µM] | ID50 [10] [µM] | ID50 [11] [µM] | Inhibition [4] [%]
COc1cc(CSc2nc(O)c(C)c(Cc3c(F)cccc3F)n2)cc(OC)c1 | inactive | inactive | > 60 | < 4.22 | 4.74 | inactive | < 4.22 | < 4.22 |  |  |  | 
Cc1c(O)nc(SCc2ccc(Br)cc2)nc1Cc1c(Cl)cccc1Cl | inactive |  | 13 | < 4.28 | 6.10 |  | < 4.28 | < 4.28 | 9 | 0.39 |  | 
Cc1c(O)nc(S(=O)(=O)Cc2ccc([N+](=O)[O-])cc2)nc1Cc1c(Cl)cccc1Cl | inactive | inactive | > 53 | < 4.28 | < 4.28 | inactive | < 4.28 | < 4.28 |  |  |  | 
Cc1ccnc2c1NC(=O)c1cccnc1N2C1CC1 [NEVIRAPINE] |  |  | > 7.5 | < 5.12 | 7.28 |  | < 5.12 | 5.41 | 8 |  | 20 | 
COc1ccc(CSc2nc(O)c(C)c(Cc3c(Cl)cccc3Cl)n2)c(OC)c1 | inactive |  | > 55 | < 4.26 | 5.88 | inactive | < 4.26 | < 4.26 |  | 25 |  | 
Cc1c(O)nc(SCc2cccc(Cl)c2)nc1Cc1c(Cl)cccc1Cl |  |  | > 59 | < 4.23 | 6.51 |  | 5.32 | < 4.23 | 400 | 2.3 | 400 | 
Cc1cn([C@H]2C[C@H](N=[N+]=[N-])[C@@H](CO)O2)c(=O)[nH]c1=O [ZIDOVUDINE] |  |  | 3.7 | 8.52 | 8.52 |  | 8.10 | 8.52 |  |  |  | 
COc1ccc(CS(=O)(=O)c2nc(O)c(C)c(Cc3c(Cl)cccc3Cl)n2)cc1 |  |  | 2.8 | < 5.55 | < 5.55 |  | < 5.55 | < 5.55 | 10 | 0.006 | 27 | 
Cc1c(O)nc(SCc2ccc3c(c2)OCO3)nc1Cc1c(Cl)cccc1Cl | inactive |  | > 57 | 4.48 | 6.92 | inactive | 6.29 | 5.28 |  | 0.5 |  | 
COc1ccc(CSc2nc(O)c(C)c(Cc3c(F)cccc3F)n2)cc1 | inactive |  | > 64 | 5.00 | 7.59 |  | 6.16 | 6.16 | 3.5 | 0.007 |  | 
Cc1c(Cc2c(F)cccc2F)nc(SCc2ccc([N+](=O)[O-])cc2)[nH]c1=O | inactive | inactive | > 62 | < 4.21 | 7.13 | inactive | < 4.21 | < 4.21 |  |  |  | 
COc1ccc(CCCSc2nc(O)c(C)c(Cc3c(Cl)cccc3Cl)n2)cc1 |  |  | 1 | < 6.00 | 9.36 |  | 6.96 | < 6.00 | 0.5 | 0.037 | 0.3 | 
Cc1c(O)nc(SCc2ccc([N+](=O)[O-])cc2)nc1Cc1c(Cl)cccc1Cl |  |  | > 58 |  | 6.10 |  | 5.48 | 4.96 | 0.12 | 0.009 | 0.22 | 31
Cc1c(O)nc(SCc2ccc(C#N)cc2)nc1Cc1c(F)cccc1F | inactive |  | > 65 | < 4.19 | 7.28 | inactive | < 4.19 | < 4.19 |  | 0.76 |  | 
Cc1c(O)nc(SCc2ccc(O)cc2)nc1Cc1c(Cl)cccc1Cl | inactive | inactive | 41 | < 4.39 | < 4.39 | inactive | < 4.39 | < 4.39 |  |  |  | 
Cc1c(O)nc(SCc2ccc(C#N)cc2)nc1Cc1c(Cl)cccc1Cl | inactive |  | > 60 | < 4.22 | 6.77 | inactive | 6.00 | 7.00 |  | 103 |  | 
COc1ccc(CSc2nc(O)c(C)c(Cc3c(Cl)cccc3Cl)n2)cc1OC | inactive |  | > 55 | < 4.26 | 6.70 | inactive | 6.03 | 5.00 |  | 1.2 |  | 
COc1ccc(CSc2nc(O)c(C)c(Cc3ccc(F)cc3)n2)cc1 | inactive | inactive | 8.9 | < 5.05 | < 5.05 | inactive | < 5.05 | < 5.05 |  |  |  | 
Cc1c(O)nc(SCc2ccc(F)cc2)nc1Cc1c(Cl)cccc1Cl | inactive |  | > 61 | < 4.21 | 6.96 | inactive | 5.57 | 4.57 |  | 16 |  | 
Cc1c(O)nc(S(=O)(=O)Cc2ccc(Br)cc2)nc1Cc1c(Cl)cccc1Cl | inactive | inactive | > 50 | < 4.30 | < 4.30 | inactive | < 4.30 | < 4.30 |  |  |  | 
Cc1c(O)nc(SCc2ccc3c(c2)C(=O)c2ccccc2C3=O)nc1Cc1c(Cl)cccc1Cl | inactive |  | > 48 | < 4.32 | 4.89 | inactive | < 4.32 | < 4.32 |  | 3.5 |  | 
CCOc1ccc(CSc2nc(O)c(C)c(Cc3c(Cl)cccc3Cl)n2)cc1 | inactive |  | > 58 | < 4.24 | 6.60 | inactive | 5.72 | < 4.24 |  | 2 |  | 
Cc1c(O)nc(SCc2cccc(C#N)c2)nc1Cc1c(Cl)cccc1Cl | inactive |  | > 60 | < 4.22 | 6.05 | inactive | 5.30 | < 4.22 |  | 9.5 |  | 
COc1cc(CSc2nc(O)c(C)c(Cc3c(Cl)cccc3Cl)n2)cc(OC)c1 | inactive |  | > 55 | < 4.26 | 4.48 | inactive | < 4.26 | < 4.26 |  | 256 |  | 
Cc1c(O)nc(SCc2ccc([N+](=O)[O-])cc2)nc1Cc1ccc(F)cc1 | inactive | inactive | > 65 | < 4.19 | < 4.19 | inactive | < 4.19 | < 4.19 |  |  |  | 
Cc1c(O)nc(SCc2ccc(Cl)cc2)nc1Cc1c(Cl)cccc1Cl | inactive |  | > 59 | < 4.23 | 6.33 | inactive | 5.68 | < 4.23 |  | 20 |  | 
COc1ccc(CSc2nc(Cc3c(Cl)cccc3Cl)c(C)c(=O)[nH]2)cc1 |  |  | 32 | < 4.49 | 8.15 |  | 7.33 | 5.33 | 102 | 0.004 | 150 | 
O=C1Nc2ccc(Cl)cc2[C@@](C#CC2CC2)(C(F)(F)F)O1 [EFAVIRENZ] |  |  | > 0.32 |  |  |  | 6.70 | 7.24 |  |  |  | 
Cc1c(O)nc(SCc2cccc(F)c2)nc1Cc1c(Cl)cccc1Cl | inactive |  | > 61 | < 4.21 | 6.82 |  | 5.66 | < 4.21 | 35 | 2 |  | 
Cc1c(O)nc(SCc2ccccc2)nc1Cc1c(Cl)cccc1Cl | inactive |  | > 64 | < 4.19 | 6.08 |  | < 4.19 | < 4.19 | 350 | 2.5 |  | 
